In ChEMBL document CHEMBL3853270, “Influence of Birch Bark Triterpenes on Keratinocytes and Fibroblasts from Diabetic and Nondiabetic Donors” (2016):
Activity calls are given as the source filed them. The rule behind the calls is not given here.

Key:
Assay type in all cases: functional
[1] = Effect on wound healing activity in non-diabetic adult human primary keratinocytes assessed as upregulation of RANTES protein levels at 1.96 uM after 24 hrs by bead-based suspension array analysis; settings: Keratinocyte
Keratinocyte [2] = experiment: Effect on pro-inflammatory related gene expression in non-diabetic young human primary keratinocytes assessed as PTGS2 mRNA levels at 1.96 uM after 6 hrs by qPCR analysis
Keratinocyte [3] = experiment: Effect on pro-inflammatory related gene expression in non-diabetic young human primary keratinocytes assessed as IL6 mRNA levels at 1.96 uM after 6 hrs by qPCR analysis
Keratinocyte [4] = experiment: Effect on chemokines related gene expression in non-diabetic young human primary keratinocytes assessed as IL8 mRNA levels at 1.96 uM after 6 hrs by qPCR analysis
Procedure, shortened: (§1)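 Primary human keratinocytes (nondiabetic young or adult, diabetic adult donors) were exposed to compound for 6 h, with 0.1% DMSO as solvent control. Total RNA came from 400 000 cells per sample and was assayed on a Fluidigm Biomark high-throughput qPCR chip. Results are fold change vs solvent control, from 2−4 independent experiments on two donors per group, with SD. Groups were compared by one-way ANOVA with Bonferroni post-test.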

Keratinocyte [5] = experiment: Effect on growth factor related gene expression in non-diabetic young human primary keratinocytes assessed as GDF15 mRNA levels at 1.96 uM after 6 hrs by qPCR analysis; procedure, shortened: as §1
Keratinocyte [6] = experiment: Effect on pro-inflammatory related gene expression in non-diabetic adult human primary keratinocytes assessed as IL1B mRNA levels at 1.96 uM after 6 hrs by qPCR analysis
Keratinocyte [7] = experiment: Effect on pro-inflammatory related gene expression in diabetic adult human primary keratinocytes assessed as IL1B mRNA levels at 1.96 uM after 6 hrs by qPCR analysis
Keratinocyte [8] = experiment: Effect on growth factor related gene expression in diabetic adult human primary keratinocytes assessed as GDF15 mRNA levels at 1.96 uM after 6 hrs by qPCR analysis; procedure, shortened: as §1
Keratinocyte [9] = experiment: Effect on chemokines related gene expression in non-diabetic young human primary keratinocytes assessed as CXCL10 mRNA levels at 9.81 uM after 6 hrs by qPCR analysis; procedure, shortened: as §1
Keratinocyte [10] = experiment: Effect on antiinflammatory related gene expression in non-diabetic young human primary keratinocytes assessed as NFKBIA mRNA levels at 9.81 uM after 6 hrs by qPCR analysis
Keratinocyte [11] = experiment: Effect on pro-inflammatory related gene expression in non-diabetic adult human primary keratinocytes assessed as IL6 mRNA levels at 9.81 uM after 6 hrs by qPCR analysis
Keratinocyte [12] = experiment: Effect on pro-inflammatory related gene expression in diabetic adult human primary keratinocytes assessed as IL1B mRNA levels at 9.81 uM after 6 hrs by qPCR analysis
Keratinocyte [13] = experiment: Effect on pro-inflammatory related gene expression in diabetic adult human primary keratinocytes assessed as IL6 mRNA levels at 9.81 uM after 6 hrs by qPCR analysis
Keratinocyte [14] = experiment: Effect on growth factor related gene expression in diabetic adult human primary keratinocytes assessed as VEGFA mRNA levels at 9.81 uM after 6 hrs by qPCR analysis; procedure, shortened: as §1
Fibroblast [15] = experiment: Effect on antiinflammatory related gene expression in non-diabetic young human primary fibroblasts assessed as SOCS3 mRNA levels at 9.81 uM after 6 hrs by qPCR analysis
Fibroblast [16] = experiment: Effect on transcription factor related gene expression in non-diabetic young human primary fibroblasts assessed as JUN mRNA levels at 1.96 uM after 6 hrs by qPCR analysis
Fibroblast [17] = experiment: Effect on MMP1 mRNA expression levels in non-diabetic young human primary fibroblasts at 1.96 uM after 6 hrs by qPCR analysis
Procedure, shortened: (§2)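 Primary dermal fibroblasts from one nondiabetic young, one nondiabetic adult and one diabetic adult donor; 320 000 cells per sample, 6 h at 1.96 or 9.81 μM. RNA measured on a high-throughput qPCR chip. Fold change versus 0.1% DMSO control, four independent experiments, SD, one-way ANOVA with Bonferroni post-test.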

Fibroblast [18] = experiment: Effect on pro-inflammatory related gene expression in non-diabetic adult human primary fibroblasts assessed as IL1R1 mRNA levels at 1.96 uM after 6 hrs by qPCR analysis
Fibroblast [19] = experiment: Effect on antioxidant related gene expression in non-diabetic adult human primary fibroblasts assessed as SOD2 mRNA levels at 1.96 uM after 6 hrs by qPCR analysis
Fibroblast [20] = experiment: Effect on pro-inflammatory related gene expression in diabetic adult human primary fibroblasts assessed as IL1B mRNA levels at 1.96 uM after 6 hrs by qPCR analysis
Procedure, shortened: (§3)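 Primary human dermal fibroblasts (young or adult nondiabetic, adult diabetic donor) were treated for 6 h against a 0.1% DMSO solvent control. RNA from 320 000 cells per sample was measured by Fluidigm Biomark high-throughput qPCR. Values are fold change relative to solvent control, from four independent experiments, with SD. One-way ANOVA with Bonferroni post-test was applied.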

Fibroblast [21] = experiment: Effect on chemokines related gene expression in non-diabetic adult human primary fibroblasts assessed as WDR26 mRNA levels at 1.96 uM after 6 hrs by qPCR analysis
Fibroblast [22] = experiment: Effect on pro-inflammatory related gene expression in non-diabetic adult human primary fibroblasts assessed as IL6 mRNA levels at 9.81 uM after 6 hrs by qPCR analysis
Fibroblast [23] = experiment: Effect on antiinflammatory related gene expression in non-diabetic adult human primary fibroblasts assessed as NFKBIA mRNA levels at 9.81 uM after 6 hrs by qPCR analysis; procedure, shortened: as §2
Fibroblast [24] = experiment: Effect on pro-inflammatory related gene expression in diabetic adult human primary fibroblasts assessed as PTGS2 mRNA levels at 9.81 uM after 6 hrs by qPCR analysis
Fibroblast [25] = experiment: Effect on pro-inflammatory related gene expression in diabetic adult human primary fibroblasts assessed as IL1R1 mRNA levels at 9.81 uM after 6 hrs by qPCR analysis; procedure, shortened: as §3
Fibroblast [26] = experiment: Effect on pro-inflammatory related gene expression in diabetic adult human primary fibroblasts assessed as IL6 mRNA levels at 9.81 uM after 6 hrs by qPCR analysis; procedure, shortened: as §3
[27] = Effect on wound healing activity in non-diabetic adult human primary keratinocytes assessed as upregulation of MIP1alpha protein levels at 1.96 uM after 24 hrs by bead-based suspension array analysis; settings: Keratinocyte
[28] = Effect on wound healing activity in diabetic adult human primary keratinocytes assessed as upregulation of IL1RA protein levels at 1.96 uM after 24 hrs by bead-based suspension array analysis; settings: Keratinocyte
Keratinocyte [29] = experiment: Effect on wound healing activity in non-diabetic adult human primary keratinocytes assessed as increase in soluble gp130 part of IL6 receptor protein levels at 1.96 uM after 24 hrs by bead-based suspension array analysis
Keratinocyte [30] = experiment: Effect on wound healing activity in diabetic adult human primary keratinocytes assessed as increase in soluble gp130 part of IL6 receptor protein levels at 1.96 uM after 24 hrs by bead-based suspension array analysis
[31] = Effect on wound healing activity in diabetic adult human primary fibroblasts assessed as upregulation of RANTES protein levels at 1.96 uM after 24 hrs by bead-based suspension array analysis; settings: Fibroblast
[32] = Effect on wound healing activity in non-diabetic adult human primary fibroblasts assessed as upregulation of soluble ICAM1 protein levels at 1.96 uM after 24 hrs by bead-based suspension array analysis; settings: Fibroblast

**Q.** Which results are given for `C=C(C)[C@@H]1CC[C@]2(CO)CC[C@]3(C)[C@H](CC[C@@H]4[C@@]5(C)CC[C@H](O)C(C)(C)[C@@H]5CC[C@]43C)[C@@H]12` [BETULIN]?
**A.** Activity [1]: Active; fold change (FC) (Keratinocyte [2]): 1.4; fold change (FC) (Keratinocyte [3]): 3.6; fold change (FC) (Keratinocyte [4]): 9.7; fold change (FC) (Keratinocyte [5]): 1; fold change (FC) (Keratinocyte [6]): 0.8; fold change (FC) (Keratinocyte [7]): 0.8; fold change (FC) (Keratinocyte [8]): 1.4; fold change (FC) (Keratinocyte [9]): 1.7; fold change (FC) (Keratinocyte [10]): 1.6; fold change (FC) (Keratinocyte [11]): 24.1; fold change (FC) (Keratinocyte [12]): 1; fold change (FC) (Keratinocyte [13]): 26; fold change (FC) (Keratinocyte [14]): 2.2; fold change (FC) (Fibroblast [15]): 3.2; fold change (FC) (Fibroblast [16]): 1; fold change (FC) (Fibroblast [17]): 0.8; fold change (FC) (Fibroblast [18]): 4.8; fold change (FC) (Fibroblast [19]): 18; fold change (FC) (Fibroblast [20]): 7.6; fold change (FC) (Fibroblast [21]): 0.9; fold change (FC) (Fibroblast [22]): 246; fold change (FC) (Fibroblast [23]): 11; fold change (FC) (Fibroblast [24]): 2.9; fold change (FC) (Fibroblast [25]): 1.9; fold change (FC) (Fibroblast [26]): 5.3; Activity [27]: Active; Activity [28]: Active; Activity (Keratinocyte [29]): Active; Activity (Keratinocyte [30]): Active; Activity [31]: Active; Activity [32]: Active
